We go through 28 molecules from ChEMBL document CHEMBL4732107, “Synthesis and anticancer activity evaluation of naphthalene-substituted triazole spirodienones” (Eur J Med Chem, 2021).

Calls of active or inactive are those of the source. The calls are words filed in the database; no cut-off is given here.

The subject of data set [1] is A549. The data set can be described thus: Antiproliferative activity against human A549 cells assessed as reduction in cell viability measured after 5 days by beckman coulter counting method. The data set is classed as functional, cell-based. The note with it: A549, 120 h. Summed up: (§1)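 Cells kept in DMEM with 10% FBS, 4 mM glutamine, 1 mM sodium pyruvate, penicillin/streptomycin and amphotericin, at 37 °C in 5% CO2. Seeded at 20,000 per well, then exposed to 5 concentrations for 5 days, with DMSO as vehicle. Viable cells counted on a cell viability analyzer. Viability expressed as treated/vehicle count, and IC50 taken from dose-response curves.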

Data set [2] deals with MDA-MB-231. The data set can be described thus: Antiproliferative activity against human MDA-MB-231 cells assessed as reduction in cell viability measured after 5 days by beckman coulter counting method. The settings on record: MDA-MB-231, 120 h. The data set is classed as functional, cell-based.
In data set [3] the test system is HeLa. Kind of data set: Antiproliferative activity against human HeLa cells assessed as reduction in cell viability measured after 5 days by beckman coulter counting method. The settings on record: 120 h. The data set is classed as functional, cell-based.
Data set [4] is described as follows: Toxicity in mouse implanted with mouse 4T1 cells assessed as change in body weight at 1 mg/kg, ip administered daily for 12 days measured daily during compound dosing. The note with it: in vivo, 288 h, time 12 day. The data set is classed as organism-based. The method in brief:
(§2)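 Mice bearing orthotopic 4T1 tumors were randomized into 4 groups (n = 6) once tumors reached about 100 mm2. Groups received vehicle, test compound at 1 or 2 mg/kg, or doxorubicin at 1 mg/kg, given i.p. every day. Body weight and tumor volume were recorded daily. Tumors were excised and weighed at the end, and inhibition was calculated against the saline control.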

The subject of data set [5] is 4T1. Kind of data set: Antitumor activity against mouse 4T1 cells implanted in mouse assessed as tumor growth inhibition at 1 mg/kg, ip administered daily for 12 days relative to control. The data set is classed as functional. The note with it: 4T1, ip, 288 h, time 12 day, read-out: TGI. The method in brief: as §2
Data set [6] relates to 4T1. The data set can be described thus: Antitumor activity against mouse 4T1 cells implanted in mouse assessed as reduction in tumor weight at 1 mg/kg, ip administered daily for 12 days. The data set is classed as functional, organism-based. The note with it: time 12.0 day. The method in brief:
as §2

The subject of data set [7] is MCF7. Kind of data set: Antiproliferative activity against human MCF7 cells assessed as reduction in cell viability measured after 5 days by beckman coulter counting method. The data set is classed as functional, cell-based. The note with it: MCF7, 120 h. Summed up: as §1
The test system of data set [8] is MDA-MB-231. The data set can be described thus: Cell cycle arrest in human MDA-MB-231 cells assessed as accumulation at G2 phase at 1 uM measured after 24 hrs by propidium iodide staining based flow cytometry (reference value: 5.77%). The data set is classed as functional. The method in brief: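 MDA-MB-231 cells were seeded at 5 × 10^5 cells/mL and treated for 24 h. They were then trypsinized and washed twice in cold PBS. Cells were resuspended in PBS, stained with PI for 15 min at room temperature in the dark, and analyzed by flow cytometry.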
A general note: In flow cytometry, cells or beads pass a laser one at a time.

The test system of data set [9] is MDA-MB-231. The data set can be described thus: Cell cycle arrest in human MDA-MB-231 cells assessed as accumulation at G1 phase at 1 uM measured after 24 hrs by propidium iodide staining based flow cytometry (reference value: 74.39%). The data set is classed as functional.
For data set [10], the system named is MDA-MB-231. The data set can be described thus: Induction of apoptosis in human MDA-MB-231 cells assessed as early apoptotic cells at 1 uM measured after 24 hrs by annexin V-FITC/propidium iodide staining based flow cytometry (reference value: 1.49%). The data set is classed as functional.
Data set [11] deals with MDA-MB-231. The data set can be described thus: Induction of apoptosis in human MDA-MB-231 cells assessed as viable cells at 1 uM measured after 24 hrs by annexin V-FITC/propidium iodide staining based flow cytometry (reference value: 90.9%). The data set is classed as functional. The note with it: read-out: Activity.
Data set [12] relates to MDA-MB-231. The data set can be described thus: Induction of apoptosis in human MDA-MB-231 cells assessed as necrotic cells at 1 uM measured after 24 hrs by annexin V-FITC/propidium iodide staining based flow cytometry (reference value: 4.74%). The data set is classed as functional.
For data set [13], the system named is MDA-MB-231. Kind of data set: Cell cycle arrest in human MDA-MB-231 cells assessed as accumulation at S phase at 1 uM measured after 24 hrs by propidium iodide staining based flow cytometry (reference value: 19.84%). The data set is classed as functional.
In data set [14] the test system is MDA-MB-231. The data set can be described thus: Induction of apoptosis in human MDA-MB-231 cells assessed as late apoptotic cells at 1 uM measured after 24 hrs by annexin V-FITC/propidium iodide staining based flow cytometry (reference value: 2.84%). The data set is classed as functional.

Regarding `O=C1C=CC2(C=C1)OCC(=O)N2c1nc(-c2ccc3c(c2)OCCO3)nn1-c1ccccc1`, the IC50 (commonly the midpoint of a concentration-inhibition curve) in [1] was found to be 170 nM; in data set [2], 100 nM; in [3], 70 nM.
For `Cc1ccccc1-n1nc(-c2cccc3ccccc23)nc1N1C(=O)COC12C=CC(=O)C=C2` the same measures were 130 nM, 120 nM and 100 nM.
As for `COc1cccc2c1C(=O)c1c(O)c3c(c(O)c1C2=O)C[C@@](O)(C(=O)CO)C[C@@H]3O[C@H]1C[C@H](N)[C@H](O)[C@H](C)O1` [DOXORUBICIN], the Activity result in data set [4] is given as “Non-Toxic”. Also, in data set [5], the inhibition in vivo at 1 mg/kg amounted to 45.1%. For the same molecule, in data set [6], the result was Active.
Take `COc1ccc(-n2nc(-c3ccc4ccccc4c3)nc2N2C(=O)COC23C=CC(=O)C=C3)cc1`: the concentration for half-maximal inhibition (IC50) is 260 nM in [1], 60 nM in data set [2] and 200 nM in data set [3].
With `Cn1c(CCCC(=O)O)nc2cc(N(CCCl)CCCl)ccc21` [BENDAMUSTINE], the IC50 is 13300 nM in data set [2] and greater than 20000 nM in [3].
For `CC1OC2(C=CC(=O)C=C2)N(c2nc(-c3ccc4ccccc4c3)nn2-c2ccc3ccccc3c2)C1=O` (stereo not given) the same measures were 60 nM and 300 nM.
As to `O=C1C=CC2(C=C1)OCC(=O)N2c1nc(-c2ccc(F)c3ccccc23)nn1-c1ccccc1`, the figures for the IC50 in data set [1], in data set [2] and in data set [3] were 320 nM, 80 nM and 200 nM, respectively.
For the molecule `O=C1C=CC2(C=C1)OCC(=O)N2c1nc(-c2cccc(Cl)c2)nn1-c1ccccc1`, the IC50 was determined as 25.2 nM in data set [1], 0.8 nM in [2], 4.11 nM in data set [7] and 45.3 nM in data set [3].
On to `O=C1C=CC2(C=C1)OCCN2c1nc(-c2ccc3ccccc3c2)nn1-c1ccccc1`, for which the IC50 in data set [2] came to 230 nM; in data set [3], 370 nM.
Turning to `Cc1ccc(-n2nc(-c3cccc4ccccc34)nc2N2CCOC23C=CC(=O)C=C3)cc1`, the results for the IC50 in data set [1], in [2] and in data set [3] were 1520 nM, 260 nM and 570 nM, respectively.
On to `O=C1C=CC2(C=C1)OCC(=O)N2c1nc(-c2ccc3ccccc3c2)nn1-c1ccccc1`, for which the IC50 in [1] is 140 nM; in data set [2], 70 nM; in [3], 120 nM.
For `Cc1ccc(-n2nc(-c3ccc4ccccc4c3)nc2N2C(=O)C(C)OC23C=CC(=O)C=C3)cc1` (stereo not given), the half-maximal inhibitory concentration (IC50) turned out to be 1210 nM in data set [1], 100 nM in data set [2] and 530 nM in [3].
For `Cc1ccc(-n2nc(-c3ccc4ccccc4c3)nc2N2CCOC23C=CC(=O)C=C3)cc1` the same measures were 2000 nM, 160 nM and 520 nM.
For `O=C1C=CC2(C=C1)OCC(=O)N2c1nc(-c2ccc3ccccc3c2)nn1-c1ccc2ccccc2c1` the same measures were 250 nM, 50 nM and 210 nM.
For `CC1OC2(C=CC(=O)C=C2)N(c2nc(-c3ccc4ccccc4c3)nn2-c2ccccc2)C1=O` (stereo not given) the same measures were 310 nM, 70 nM and 120 nM.
With `Cc1ccc(-n2nc(-c3cccc4ccccc34)nc2N2C(=O)COC23C=CC(=O)C=C3)cc1`, the 50% inhibitory concentration (IC50) in data set [2] amounted to 40 nM; in data set [3], 140 nM.
Regarding `Cc1ccc(-n2nc(-c3ccc4ccccc4c3)nc2N2C(=O)COC23C=CC(=O)C=C3)cc1`, the half-inhibitory concentration (IC50) in data set [1] turned out to be 110 nM; in data set [2] it was 30 nM; in data set [3], 150 nM.
As to `O=C1C=CC2(C=C1)OCC(=O)N2c1nc(-c2ccc3ccccc3c2Br)nn1-c1ccccc1`, the IC50 in data set [1] was found to be 100 nM; in data set [2], 50 nM; in data set [3] it was 290 nM.
On to `O=C1C=CC2(C=C1)OCC(=O)N2c1nc(-c2ccc3c(c2)Cc2ccccc2-3)nn1-c1ccccc1`, for which the figures for the IC50 in data set [1], in [2] and in data set [3] were 150 nM, 70 nM and 110 nM, respectively.
For `CC1CN(c2nc(-c3ccc4ccccc4c3)nn2-c2ccccc2)C2(C=CC(=O)C=C2)O1` (stereo not given) the same measures were 320 nM, 130 nM and 260 nM.
For `O=C1C=CC2(C=C1)OCCN2c1nc(-c2cccc3ccccc23)nn1-c1ccccc1` the same measures were 430 nM, 110 nM and 150 nM.
For `O=C1C=CC2(C=C1)OCC(=O)N2c1nc(-c2ccc3ncccc3c2)nn1-c1ccccc1` the same measures were 170 nM, 50 nM and 110 nM.
Turning to `COc1ccc(-n2nc(-c3ccc4ccccc4c3)nc2N2C(=O)C(C)OC23C=CC(=O)C=C3)cc1` (stereo not given), the IC50 in data set [1] worked out at 860 nM; in data set [2], 50 nM; in data set [3], 140 nM.
For `O=C1C=CC2(C=C1)OCC(=O)N2c1nc(-c2ccc3c(c2)Cc2ccccc2-3)nn1-c1ccc(C(F)(F)F)cc1` the same measures were 180 nM, 80 nM and 130 nM.
With `COc1ccc(/C=C\c2cc(OC)c(OC)c(OC)c2)cc1O` [COMBRETASTATIN A4], the Activity was 18.16% in [8]; 54.49% in data set [9]; 8.57% in data set [10]; 12.8% in data set [12]; 27.34% in [13]; 20% in data set [14]. The viability at 1 µM in data set [11] was determined as 58.6%.
For `O=C1C=CC2(C=C1)OCC(=O)N2c1nc(-c2ccc3ccccc3c2)nn1-c1ccc(C(F)(F)F)cc1`, the results for the IC50 in data set [1], in data set [2] and in data set [3] were 460 nM, 70 nM and 390 nM, respectively.
As for `CC1OC2(C=CC(=O)C=C2)N(c2nc(-c3cccc4ccccc34)nn2-c2ccccc2)C1=O` (stereo not given), the IC50 was 180 nM in data set [1], 100 nM in data set [2] and 110 nM in data set [3].
For `O=C1C=CC2(C=C1)OCC(=O)N2c1nc(-c2ccc3ccccc3c2)nn1-c1ccc(Cl)cc1` the same measures were 400 nM, 70 nM and 720 nM.
